For data set [1], the target named is 72 kDa type IV collagenase (Homo sapiens, UniProt P08253). The data set can be described thus: Inhibition of human recombinant MMP2 using Mca-Pro-Leu-Gly-Leu-Dpa-Ala-Arg-NH2 as substrate preincubated for 60 mins followed by substrate addition by fluorimetric analysis.
Data set [2] concerns the target MMP-2/MMP-9 (Homo sapiens) (UniProt P08253+P14780). The data set can be described thus: Selectivity ratio of IC50 for human recombinant MMP9 to IC50 for human recombinant MMP2. In a few lines:
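IC50 values against MMP-2 and MMP-9 were each measured by a fluorimetric enzyme assay, with a reference inhibitor run alongside as positive control. The selectivity ratio is the MMP-9 IC50 divided by the MMP-2 IC50.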

Data set [3] has as its target Matrix metalloproteinase-9 (Homo sapiens, UniProt P14780). The data set can be described thus: Inhibition of human recombinant MMP9 using Mca-Pro-Leu-Gly-Leu-Dpa-Ala-Arg-NH2 as substrate preincubated for 60 mins followed by substrate addition by fluorimetric analysis.
The nature of data set [4]: Lipid-water partition coefficient, logP of compound. The data set is classed as physicochemical.
The nature of data set [5]: Apparent clearance in Sprague-Dawley rat at 10 mg/kg, iv after 15 mins to 24 hrs by LC-MS/MS method. The conditions noted are these: in vivo, read-out: CL(app) (converted). The data set is classed as ADME, organism-based. In a few lines: (§1)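 Sprague-Dawley rats were dosed at 10 mg/kg, either intravenously or orally. AUC0-24h, AUC0-∞, Vz, t1/2z and CLz were derived for each route.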

Data set [6] is described as follows: Apparent volume of distribution in Sprague-Dawley rat at 10 mg/kg, iv after 15 mins to 24 hrs by LC-MS/MS method. The class given is ADME, organism-based. The conditions noted are these: in vivo, read-out: Vz (converted). In a few lines: as §1
Data set [7] in a line: Oral bioavailability in Sprague-Dawley rat at 10 mg/kg by LC-MS/MS method. The class given is ADME, organism-based. The conditions noted are these: in vivo.
Data set [8] in a line: AUC (0 to 24 hrs) in Sprague-Dawley rat at 10 mg/kg, iv by LC-MS/MS method. Conditions: in vivo. On the set-up: time < 24 hr, dose 10 mg/kg, route intravenous. The class given is ADME, organism-based.
A short description of data set [9]: AUC (0 to infinity) in Sprague-Dawley rat at 10 mg/kg, iv after 15 mins to 24 hrs by LC-MS/MS method. The data set is classed as ADME, organism-based. Set-up: dose 10 mg/kg, time infinity, route intravenous. Conditions: in vivo.
Data set [10] in a line: Terminal half life in Sprague-Dawley rat at 10 mg/kg, iv by LC-MS/MS method. The class given is ADME, organism-based. The conditions noted are these: in vivo, read-out: beta t1/2 (converted). In a few lines: as §1
Data set [11] can be described thus: AUC (0 to infinity) in Sprague-Dawley rat at 10 mg/kg, po after 15 mins to 24 hrs by LC-MS/MS method. Conditions: in vivo. The class given is ADME, organism-based. Set-up: dose 10 mg/kg, route oral, time infinity.
For data set [12], the system named is HEY. The data set can be described thus: Antimigratory activity in human HEY cells at 50 uM after 24 hrs by crystal violet staining-based Transwell assay. The data set is classed as functional. An outline of the steps: (§2)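 Human ovarian cancer HEY cells were tested in a matrigel-based Transwell invasion assay, with cells invading the matrigel membrane and migrating from the upper to the lower chamber. Treatment was at 12.5, 25 and 50 µM for 24 h, with a DMSO control. Cells per view were counted after crystal violet staining. Treated groups were compared with control by t test.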

Data set [13] relates to HEY. The data set can be described thus: Antiinvasive activity in human HEY cells assessed as reduction in number of cells invading matrigel membrane after 24 hrs by crystal violet staining-based Transwell assay. The data set is classed as functional, cell-based. An outline of the steps:
as §2

Data set [14] deals with HEY. The data set can be described thus: Antiinvasive activity in human HEY cells assessed as reduction in number of cells invading matrigel membrane at 50 uM after 24 hrs by crystal violet staining-based Transwell assay. The class given is functional. On the set-up: scale not given: the % may be the effect or the level left. In a few lines: as §2
The test system of data set [15] is HEY. The data set is described as follows: Cytotoxicity against human HEY cells at 6.25 to 100 uM after 48 hrs by MTT assay relative to control. The class given is cell-based. An outline of the steps:
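HEY cell viability was measured by MTT assay after exposure to 6.25–100 µM, with DMSO as control. Medium was checked by microscope for solid particles.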
(In general: Tetrazolium dyes change colour on reduction, which living cells bring about.)

A short description of data set [16]: Terminal half life in Sprague-Dawley rat at 10 mg/kg, po by LC-MS/MS method. The data set is classed as ADME, organism-based. The conditions noted are these: in vivo, read-out: beta t1/2 (converted). An outline of the steps: as §1
The nature of data set [17]: AUC (0 to 24 hrs) in Sprague-Dawley rat at 10 mg/kg, po by LC-MS/MS method. Conditions: in vivo. The data set is classed as ADME, organism-based. Set-up: dose 10 mg/kg, time < 24 hr, route oral.
Data set [18] has as its system HEY. The data set can be described thus: Antimigratory activity in human HEY cells after 24 hrs by crystal violet staining-based Transwell assay. The data set is classed as functional, cell-based. An outline of the steps:
as §2

For data set [19], the system named is Rattus norvegicus. The data set is described as follows: Apparent volume of distribution in Sprague-Dawley rat at 10 mg/kg, po after 15 mins to 24 hrs by LC-MS/MS method. The conditions noted are these: in vivo. The class given is ADME, organism-based. An outline of the steps:
as §1

Data set [20] can be described thus: Apparent clearance in Sprague-Dawley rat at 10 mg/kg, po after 15 mins to 24 hrs by LC-MS/MS method. Conditions: in vivo, read-out: CL(app) (converted). The data set is classed as ADME, organism-based. In a few lines: as §1

As a reminder, the pIC50 is −log10 of the IC50, conventionally taken in molar units. Broadly, the logP is the decadic logarithm of the partition coefficient of the neutral form, usually between octanol and water. Broadly, the bioavailability is the share of a dose that reaches the circulation, judged against a reference dose that is usually intravenous. One may read the AUC(0-t) as exposure summed from dosing to a finite time, without extrapolation to infinity. As usually defined, the AUC(0-inf) is the area under the concentration-time curve extrapolated to infinity.

pIC50: −log10 of the molar value. Calls of active or inactive are those of the source. The rule behind the calls is not given here.

Matrix metalloproteinase-9, sequence (P14780 whole entry): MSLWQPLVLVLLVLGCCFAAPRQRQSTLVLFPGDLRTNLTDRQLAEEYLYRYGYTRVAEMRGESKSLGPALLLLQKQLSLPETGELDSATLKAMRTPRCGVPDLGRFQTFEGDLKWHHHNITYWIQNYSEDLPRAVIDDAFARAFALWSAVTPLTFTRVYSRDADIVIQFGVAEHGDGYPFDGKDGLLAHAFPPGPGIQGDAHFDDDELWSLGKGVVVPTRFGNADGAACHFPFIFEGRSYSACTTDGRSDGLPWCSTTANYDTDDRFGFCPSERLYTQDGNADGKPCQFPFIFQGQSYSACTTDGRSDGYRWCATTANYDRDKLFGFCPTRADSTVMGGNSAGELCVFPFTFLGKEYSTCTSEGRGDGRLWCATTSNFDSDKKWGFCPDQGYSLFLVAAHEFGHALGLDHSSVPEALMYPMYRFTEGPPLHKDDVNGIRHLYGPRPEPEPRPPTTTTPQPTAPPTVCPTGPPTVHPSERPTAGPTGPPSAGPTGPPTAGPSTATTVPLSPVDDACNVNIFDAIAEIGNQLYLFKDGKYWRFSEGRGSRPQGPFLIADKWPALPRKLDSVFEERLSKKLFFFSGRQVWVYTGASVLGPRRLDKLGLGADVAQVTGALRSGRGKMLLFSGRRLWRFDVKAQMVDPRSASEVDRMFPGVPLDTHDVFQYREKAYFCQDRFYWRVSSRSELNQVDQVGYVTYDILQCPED
72 kDa type IV collagenase, sequence (P08253 whole entry): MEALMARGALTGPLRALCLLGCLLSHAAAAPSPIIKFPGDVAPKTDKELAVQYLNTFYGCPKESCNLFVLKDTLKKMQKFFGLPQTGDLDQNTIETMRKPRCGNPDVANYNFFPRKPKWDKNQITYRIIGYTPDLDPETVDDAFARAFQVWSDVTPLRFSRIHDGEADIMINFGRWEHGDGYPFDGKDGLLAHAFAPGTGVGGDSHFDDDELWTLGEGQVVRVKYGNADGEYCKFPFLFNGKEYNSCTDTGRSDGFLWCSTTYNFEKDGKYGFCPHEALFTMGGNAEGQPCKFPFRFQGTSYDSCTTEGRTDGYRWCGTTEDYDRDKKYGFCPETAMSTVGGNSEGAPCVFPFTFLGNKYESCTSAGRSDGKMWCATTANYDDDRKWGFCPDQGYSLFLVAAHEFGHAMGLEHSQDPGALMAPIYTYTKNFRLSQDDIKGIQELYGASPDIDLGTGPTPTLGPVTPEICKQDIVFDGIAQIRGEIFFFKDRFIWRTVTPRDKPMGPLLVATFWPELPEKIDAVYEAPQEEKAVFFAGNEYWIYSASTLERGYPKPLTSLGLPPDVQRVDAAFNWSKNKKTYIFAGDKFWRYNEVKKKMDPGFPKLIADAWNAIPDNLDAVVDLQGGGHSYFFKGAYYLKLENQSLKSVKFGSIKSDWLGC

For the compound `CNC(=O)[C@H](Cc1c[nH]c2ccccc12)NC(=O)[C@@H](CC(=O)Nc1ccc(C)cc1N)CC(C)C`, the results for the pIC50 in data set [1] and in data set [3] were less than 5.00 and 5.14, respectively. In addition, in data set [2], the “Ratio IC50” value was “inactive”.
`CNC(=O)[C@H](Cc1c[nH]c2ccccc12)NC(=O)[C@@H](CC(=O)NO)CC(C)C` [ILOMASTAT] gave a logP in [4] of 1.04. Further, the clearance in data set [5] is 66.5 mL/min/kg. For the same compound, the Vd in data set [6] is 1.43 L/kg. Moreover, in data set [7], the bioavailability is 0%. The compound also returned an AUC(0-t) at 24 h in data set [8] of 2510 ng·h/mL. In addition, the AUC(0-inf) in [9] was 2510 ng·h/mL. For the same compound, in data set [10], the half-life is 0.25 h.
Take `CNC(=O)[C@H](Cc1c[nH]c2ccccc12)NC(=O)[C@@H](CC(=O)Nc1ccc(C(=O)c2ccccc2)cc1N)CC(C)C`: the pIC50 in [1] and in data set [3] was less than 5.00 throughout. Moreover, the “Ratio IC50” value in data set [2] was “inactive”.
In the case of `CNC(=O)[C@H](Cc1c[nH]c2ccccc12)NC(=O)[C@@H](CC(=O)Nc1ccccc1NC(C)=O)CC(C)C`, the pIC50 in data set [1] was less than 5.00; in [3] it was 6.81. Moreover, in data set [2], the “Ratio IC50” value is “inactive”.
For `CNC(=O)[C@H](Cc1c[nH]c2ccccc12)NC(=O)[C@@H](CC(=O)Nc1ccc(C(F)(F)F)cc1N)CC(C)C`, the pIC50 in [1] and in data set [3] was less than 5.00 each time. For the same compound, the “Ratio IC50” value in data set [2] is “inactive”.
With `CNC(=O)[C@H](Cc1c[nH]c2ccccc12)NC(=O)[C@@H](CC(=O)Nc1ccc(Br)cc1N)CC(C)C`, the pIC50 is 7.66 in [1] and 7.56 in data set [3]. The Ratio IC50 in data set [2] is 1.25.
Turning to `CNC(=O)[C@H](Cc1c[nH]c2ccccc12)NC(=O)[C@@H](CC(=O)Nc1ccc(F)cc1N)CC(C)C`, the negative logarithm of the IC50 (pIC50) in [1] is 8.66; in data set [3] it was 8.11. In addition, the Ratio IC50 in [2] worked out at 3.52.
Turning to `CNC(=O)[C@H](Cc1c[nH]c2ccccc12)NC(=O)[C@@H](CC(=O)Nc1ccccc1N)CC(C)C`, the total exposure AUC(0-inf) in [11] was determined as 140 ng·h/mL; in data set [9] it was 3210 ng·h/mL. In addition, the Activity in [12] was 84.6%; in data set [13] it was “Dose-dependent effect”; in data set [14], 84.6%; in data set [15], “Non-toxic”; in data set [18], “Dose-dependent effect”. The same compound gave a logP in data set [4] of 1.91. Moreover, the clearance in [5] was 52.2 mL/min/kg. In addition, the half-life in [16] is 5.64 h; in data set [10] it was 7.88 h. Further, in data set [6], the Vd was 35.8 L/kg. In [7], this compound had a bioavailability of 4%. In addition, the pIC50 was 9.72 in [1] and 5.80 in data set [3]. For the same compound, the results for the AUC(0-t) at 24 h in data set [8] and in data set [17] were 3070 ng·h/mL and 36.2 ng·h/mL, respectively. In [2], the Ratio IC50 is 8310. Besides, in [19], the Vz came to 579.41 L/kg. Moreover, the CL/F in data set [20] was 1190 mL/min/kg.
With `CNC(=O)[C@H](Cc1c[nH]c2ccccc12)NC(=O)[C@@H](CC(=O)Nc1cccc(N)c1)CC(C)C`, the pIC50 in data set [1] was 8.69; in [3], 7.87. Further, the Ratio IC50 in [2] turned out to be 6.59.
